Active and inactive are the calls of the source.
Columns and labels:
[1] = biological target: 5-hydroxytryptamine receptor 6 (Homo sapiens, UniProt P50406); assay: Displacement of [3H]-LSD from human 5-HT6 receptor expressed in HEK293 or CHO-K1 cells after 1 hr by microbeta counting analysis; format: cell-based
Outline: (§1)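 Membranes from stably transfected HEK293 or CHO-K1 cells, homogenized, centrifuged twice at 35,000g, with 15 min at 37 °C in between. Receptor-specific Tris-HCl buffers with MgCl2, plus EDTA, pargyline or ascorbate as applicable. Incubated 1 h at 37 °C (5-HT1A at room temperature), filtered, and bound radioactivity counted.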

[2] = biological target: T1, 5-hydroxytryptamine receptor 7 (Homo sapiens, UniProt P34969); assay: Displacement of [3H]-5-CT from human 5-HT7b receptor expressed in HEK293 cells after 1 hr by microbeta counting analysis; format: cell-based; outline: as §1
T1 sequence (P34969 whole entry): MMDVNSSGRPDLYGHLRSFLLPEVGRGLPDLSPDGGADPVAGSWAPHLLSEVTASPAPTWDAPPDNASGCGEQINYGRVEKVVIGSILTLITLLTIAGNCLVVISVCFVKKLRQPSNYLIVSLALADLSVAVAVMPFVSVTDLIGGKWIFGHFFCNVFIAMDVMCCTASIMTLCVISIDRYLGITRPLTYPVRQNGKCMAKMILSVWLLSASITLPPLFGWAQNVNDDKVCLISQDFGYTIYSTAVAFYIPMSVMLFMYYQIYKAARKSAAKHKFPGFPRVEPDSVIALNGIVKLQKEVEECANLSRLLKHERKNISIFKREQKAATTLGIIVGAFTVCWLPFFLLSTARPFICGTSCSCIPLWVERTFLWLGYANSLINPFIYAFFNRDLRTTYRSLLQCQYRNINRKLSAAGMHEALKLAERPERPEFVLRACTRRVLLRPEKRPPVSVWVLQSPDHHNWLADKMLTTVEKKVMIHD

[3] = biological target: T2, 5-hydroxytryptamine receptor 1A (Homo sapiens, UniProt P08908); assay: Displacement of [3H]-8-OH-DPAT from human 5-HT1A receptor expressed in HEK293 or CHO-K1 cells after 1 hr by microbeta counting analysis; format: cell-based; outline: as §1
T2 sequence (P08908 whole entry): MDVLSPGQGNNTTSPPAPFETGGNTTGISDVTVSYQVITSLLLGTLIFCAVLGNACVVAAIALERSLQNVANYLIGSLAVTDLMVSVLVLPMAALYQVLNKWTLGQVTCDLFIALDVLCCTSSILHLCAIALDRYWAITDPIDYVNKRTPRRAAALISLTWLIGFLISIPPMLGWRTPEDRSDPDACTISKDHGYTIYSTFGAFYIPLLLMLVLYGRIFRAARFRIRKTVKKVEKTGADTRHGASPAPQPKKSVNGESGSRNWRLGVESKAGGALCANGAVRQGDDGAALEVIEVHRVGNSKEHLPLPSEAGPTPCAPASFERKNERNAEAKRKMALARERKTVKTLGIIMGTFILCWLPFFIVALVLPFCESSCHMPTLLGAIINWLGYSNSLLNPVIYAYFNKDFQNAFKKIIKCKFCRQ

[4] = biological target: 5-hydroxytryptamine receptor 2A (Homo sapiens, UniProt P28223); assay: Displacement of [3H]-Ketanserin from human 5-HT2A receptor expressed in HEK293 or CHO-K1 cells after 1 hr by microbeta counting analysis; format: cell-based; outline: as §1
Sequence of 5-hydroxytryptamine receptor 2A (P28223 whole entry): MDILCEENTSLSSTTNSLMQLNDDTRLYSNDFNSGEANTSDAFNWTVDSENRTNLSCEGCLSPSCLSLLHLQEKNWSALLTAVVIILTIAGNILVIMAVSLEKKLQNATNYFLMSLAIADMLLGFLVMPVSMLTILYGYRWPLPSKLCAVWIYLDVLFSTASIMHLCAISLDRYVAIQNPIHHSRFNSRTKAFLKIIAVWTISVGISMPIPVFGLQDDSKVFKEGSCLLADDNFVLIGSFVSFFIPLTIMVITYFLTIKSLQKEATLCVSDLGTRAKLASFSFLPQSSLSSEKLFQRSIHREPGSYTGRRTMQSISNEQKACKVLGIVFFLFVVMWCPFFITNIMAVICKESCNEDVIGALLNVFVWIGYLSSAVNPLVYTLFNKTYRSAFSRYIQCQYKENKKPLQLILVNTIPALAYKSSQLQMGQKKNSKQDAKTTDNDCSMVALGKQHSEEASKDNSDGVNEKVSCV

D(2) dopamine receptor = D(2) dopamine receptor (Homo sapiens, UniProt P14416); assay: Displacement of [3H]-Raclopride from human dopamine D2L receptor expressed in HEK293 or CHO-K1 cells after 1 hr by microbeta counting analysis; format: cell-based; outline: as §1
Sequence of D(2) dopamine receptor (P14416 whole entry): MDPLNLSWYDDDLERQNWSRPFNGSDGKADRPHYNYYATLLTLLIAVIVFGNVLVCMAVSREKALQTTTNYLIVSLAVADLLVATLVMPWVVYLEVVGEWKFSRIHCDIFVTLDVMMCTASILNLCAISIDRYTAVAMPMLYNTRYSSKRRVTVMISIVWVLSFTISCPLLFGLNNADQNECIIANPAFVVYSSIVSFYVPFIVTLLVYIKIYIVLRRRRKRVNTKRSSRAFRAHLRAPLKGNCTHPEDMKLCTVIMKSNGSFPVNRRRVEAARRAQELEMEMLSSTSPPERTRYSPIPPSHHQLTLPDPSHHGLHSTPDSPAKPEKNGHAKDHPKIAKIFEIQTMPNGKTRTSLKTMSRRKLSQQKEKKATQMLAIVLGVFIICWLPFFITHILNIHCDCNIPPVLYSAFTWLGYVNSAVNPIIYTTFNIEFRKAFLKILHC

Homo sapiens = species: Homo sapiens; assay: Selectivity ratio of Ki for human 5-HT1A receptor to Ki for human 5-HT7b receptor
[5] = biological target: T1, 5-hydroxytryptamine receptor 7; assay: Antagonist activity at human 5-HT7b receptor expressed in HEK293 cells assessed as inhibition of 5-CT induced cAMP accumulation after 30 mins by LANCE based TR-FRET assay; format: functional, cell-based
Outline: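 Stable 5-HT7 HEK293 cells in DMEM with 10% dialysed FBS and G418, harvested at 90% confluence, washed in warm PBS, and resuspended in HBSS/5 mM HEPES/0.5 mM IBMX/0.1% BSA. Compound incubated with cells for 30 min at room temperature against 5-CT (10 nM). Cells lysed with Eu-cAMP/ULight-anti-cAMP for 1 h at room temperature, then LANCE cAMP read-out. Triplicate at 8 concentrations.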

[6] = biological target: Sodium-dependent serotonin transporter (Homo sapiens) (UniProt P31645); assay: Displacement of [3H]imipramine from recombinant human SERT at 1 uM after 60 mins by scintillation counting analysis relative to control
Sequence of Sodium-dependent serotonin transporter (Homo sapiens) (P31645 whole entry, looked up): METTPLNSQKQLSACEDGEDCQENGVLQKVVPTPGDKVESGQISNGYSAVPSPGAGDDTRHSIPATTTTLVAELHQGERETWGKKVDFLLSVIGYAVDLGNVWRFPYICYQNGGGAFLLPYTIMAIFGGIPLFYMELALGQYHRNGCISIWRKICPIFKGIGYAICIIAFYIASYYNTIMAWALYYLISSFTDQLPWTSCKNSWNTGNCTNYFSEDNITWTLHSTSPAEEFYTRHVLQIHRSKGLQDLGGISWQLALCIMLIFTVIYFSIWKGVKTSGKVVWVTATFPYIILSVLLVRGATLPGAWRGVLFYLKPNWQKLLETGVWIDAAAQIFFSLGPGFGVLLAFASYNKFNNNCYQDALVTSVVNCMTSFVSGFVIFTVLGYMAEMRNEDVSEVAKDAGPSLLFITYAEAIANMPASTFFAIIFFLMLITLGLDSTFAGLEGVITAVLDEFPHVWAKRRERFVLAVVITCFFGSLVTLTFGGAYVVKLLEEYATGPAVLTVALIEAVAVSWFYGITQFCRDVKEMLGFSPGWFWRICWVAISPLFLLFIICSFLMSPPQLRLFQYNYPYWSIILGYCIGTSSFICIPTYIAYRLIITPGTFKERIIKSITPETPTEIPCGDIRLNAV
Outline: (§2)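 Transporter and α1-adrenergic binding run externally by Eurofins Cerep using their standard protocols. Reported as % inhibition of control specific binding.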

[7] = biological target: Sodium-dependent dopamine transporter (Homo sapiens) (UniProt Q01959); assay: Displacement of [3H]BTCP from recombinant human DAT at 1 uM after 120 mins by scintillation counting analysis relative to control; outline: as §2
Sequence of Sodium-dependent dopamine transporter (Homo sapiens) (Q01959 whole entry): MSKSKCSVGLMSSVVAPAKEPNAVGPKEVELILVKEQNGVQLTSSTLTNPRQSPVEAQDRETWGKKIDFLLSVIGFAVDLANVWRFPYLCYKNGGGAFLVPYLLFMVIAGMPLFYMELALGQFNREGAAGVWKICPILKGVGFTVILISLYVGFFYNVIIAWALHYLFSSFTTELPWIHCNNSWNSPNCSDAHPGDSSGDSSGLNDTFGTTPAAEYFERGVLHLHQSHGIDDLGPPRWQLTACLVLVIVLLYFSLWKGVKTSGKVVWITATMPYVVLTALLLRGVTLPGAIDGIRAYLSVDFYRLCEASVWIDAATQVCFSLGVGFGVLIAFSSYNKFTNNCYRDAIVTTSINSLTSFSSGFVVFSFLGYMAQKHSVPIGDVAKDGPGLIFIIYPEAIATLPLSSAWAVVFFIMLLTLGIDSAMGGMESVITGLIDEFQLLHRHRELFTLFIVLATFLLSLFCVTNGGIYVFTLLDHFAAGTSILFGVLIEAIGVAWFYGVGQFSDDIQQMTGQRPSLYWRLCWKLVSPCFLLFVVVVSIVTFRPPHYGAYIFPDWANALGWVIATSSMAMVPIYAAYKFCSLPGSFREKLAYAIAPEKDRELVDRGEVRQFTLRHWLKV

[8] = biological target: Sodium-dependent noradrenaline transporter (Homo sapiens) (UniProt P23975); assay: Displacement of [3H]nisoxetine from recombinant human NET at 1 uM after 120 mins by scintillation counting analysis relative to control; outline: as §2
Sequence of Sodium-dependent noradrenaline transporter (Homo sapiens) (P23975 whole entry): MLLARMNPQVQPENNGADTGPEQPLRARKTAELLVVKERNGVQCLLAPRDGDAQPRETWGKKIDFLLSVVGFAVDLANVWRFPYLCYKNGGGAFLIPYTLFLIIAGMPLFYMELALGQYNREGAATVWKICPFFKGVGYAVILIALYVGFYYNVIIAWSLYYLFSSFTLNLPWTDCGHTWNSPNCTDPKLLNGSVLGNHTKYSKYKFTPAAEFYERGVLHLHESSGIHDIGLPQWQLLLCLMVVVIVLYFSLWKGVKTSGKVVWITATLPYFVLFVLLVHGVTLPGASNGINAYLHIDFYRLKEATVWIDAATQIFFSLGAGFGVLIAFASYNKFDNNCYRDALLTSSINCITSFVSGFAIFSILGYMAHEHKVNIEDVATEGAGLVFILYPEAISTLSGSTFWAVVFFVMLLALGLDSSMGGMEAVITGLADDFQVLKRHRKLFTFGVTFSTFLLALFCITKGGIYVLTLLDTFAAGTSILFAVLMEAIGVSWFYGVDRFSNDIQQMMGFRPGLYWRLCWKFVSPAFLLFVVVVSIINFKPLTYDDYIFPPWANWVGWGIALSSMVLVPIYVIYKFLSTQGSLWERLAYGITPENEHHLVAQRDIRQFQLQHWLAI

Mus musculus [9] = assay: Antidepressant-like activity in Swiss albino mouse assessed as decrease in immobility time at 0.625 to 2.5 mg/kg measured during last 4 mins of 6 mins test by forced swim test relative to control; format: functional; set-up: scale not given: the % may be the effect or the level left
Outline: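 Porsolt swim test in male Swiss albino mice (22–26 g), 7–10 per dose, each used once, run 09:00–14:00 by a blinded observer. Drugs in distilled water, i.p. at 10 ml/kg: escitalopram 30 min before test, others 60 min. Immobility scored during the last 4 min of a 6 min swim at 23–25 °C. One-way ANOVA with Bonferroni vs vehicle.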

Mus musculus [10] = assay: Antidepressant-like activity in C57BL/6J mouse assessed as increase in force of fights at 2.5 mg/kg measured during 6 mins session by tail suspension test; format: functional, organism-based
Outline: (§3)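 Male C57BL/6J mice (22–26 g), 7–9 per group. Compound in distilled water, i.p. at 10 ml/kg, 60 min before test. Mice suspended by tail from a strain-gauge hook for 6 min. Struggling episodes, average event force and immobility (force below 0.20 N threshold) recorded automatically. One-way ANOVA with Bonferroni; mean ± SEM.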

Mus musculus [11] = assay: Antidepressant-like activity in C57BL/6J mouse assessed as decrease in immobility time at 2.5 mg/kg measured during 6 mins session by tail suspension test; format: functional, organism-based; outline: as §3
Mus musculus [12] = assay: Antidepressant-like activity in C57BL/6J mouse assessed as increase in number of fight episodes at 1.25 mg/kg measured during 6 mins session by tail suspension test; format: functional, organism-based; outline: as §3
Rattus norvegicus = assay: Cognitive enhancement effect in Sprague-Dawley rat memory impairment model assessed as reversal of natural forgetting impairment administered ip 30 mins prior to test measured after 24 hrs by novel object recognition test; format: functional, organism-based
Outline: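 Male Sprague–Dawley rats (about 250 g), handled and acclimatized. Habituated to an open field arena (25 lx) for 5 min, 24 h before testing. Two 3-min trials (T1, T2) separated by a 24 h inter-trial interval. Drug given i.p. 30 min before T1. Object exploration video-tracked; discrimination index = (EB−EA)/(EA+EB).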

Mus musculus [13] = assay: Antidepressant-like activity in Swiss albino mouse assessed as decrease in immobility time at 0.312 mg/kg cotreated with 0.625 mg/kg of escitalopram measured during last 4 mins of 6 mins test by forced swim test relative to control; format: functional; set-up: scale not given: the % may be the effect or the level left
Outline: (§4)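 Male Swiss albino mice, 7–10 per group. Test compound (i.p., 60 min pre-test) co-given with reboxetine or bupropion (60 min) or escitalopram (30 min), all in distilled water at 10 ml/kg. Placed in a water cylinder (10 cm water, 23–25 °C) for 6 min; immobility scored over the last 4 min by a blinded observer. Two-way ANOVA with Bonferroni.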

Mus musculus [14] = assay: Antidepressant-like activity in Swiss albino mouse assessed as decrease in immobility time at 0.312 mg/kg cotreated with 1.25 mg/kg of bupropion measured during last 4 mins of 6 mins test by forced swim test; format: functional, organism-based; outline: as §4
Mus musculus [15] = assay: Toxicity in mouse assessed as effect on spontaneous locomotory activity at 0.312 to 2.5 mg/kg, ip administered 60 mins prior to testing measured for 6 mins; format: organism-based; conditions: in vivo, 0.1 h
Outline: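 Swiss albino or C57BL/6J mice habituated 30 min in activity cages. Ambulation counted from 2–6 min (matching the swim test) or over 6 min (matching the tail suspension test) with an infrared multi-channel activity monitor. Dosing i.p. as for the behavioral tests.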

[16] = biological target: Adrenergic receptor alpha-1 (Homo sapiens) (UniProt P35348+P25100+P35368); assay: Binding affinity to alpha1-adrenergic receptor (unknown origin) at 1 uM relative to control; format: protein assay; outline: as §2
Mus musculus [17] = assay: Antidepressant-like activity in C57BL/6J mouse assessed as increase in number of fight episodes at 0.625 to 1.25 mg/kg measured during 6 mins session by tail suspension test; format: functional, organism-based; outline: as §3
Mus musculus [18] = assay: Antidepressant-like activity in C57BL/6J mouse assessed as decrease in immobility time at 1.25 mg/kg measured during 6 mins session by tail suspension test; format: functional, organism-based; outline: as §3

Sequence of 5-hydroxytryptamine receptor 6 (P50406 whole entry): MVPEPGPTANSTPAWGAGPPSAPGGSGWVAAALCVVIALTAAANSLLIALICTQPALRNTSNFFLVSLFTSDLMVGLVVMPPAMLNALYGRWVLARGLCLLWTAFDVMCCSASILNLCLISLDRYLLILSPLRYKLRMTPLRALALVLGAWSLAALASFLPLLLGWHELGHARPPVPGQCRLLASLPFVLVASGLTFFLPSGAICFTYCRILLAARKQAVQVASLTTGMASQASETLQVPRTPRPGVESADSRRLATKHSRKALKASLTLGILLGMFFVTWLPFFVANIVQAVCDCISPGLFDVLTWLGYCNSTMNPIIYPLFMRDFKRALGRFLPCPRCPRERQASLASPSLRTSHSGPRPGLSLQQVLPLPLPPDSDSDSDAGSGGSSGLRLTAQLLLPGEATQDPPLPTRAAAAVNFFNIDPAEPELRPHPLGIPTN

CC(C)c1ccccc1OCCCN1CCC(NS(=O)(=O)c2ccc(F)cc2)CC1
Ki [1]: 0.268 µM
Ki [2]: 0.032 µM
Ki [3]: 2.08 µM
Ki [4]: 1.35 µM
Ki (D(2) dopamine receptor): 0.328 µM
Ratio Ki (Homo sapiens): 65
Kb [5]: 0.001 µM
Activity [6]: 79%
Activity [7]: < 10%
Activity [8]: < 10%
Activity (Mus musculus [9]): 19 - 53%
Activity (Mus musculus [10]): Active
Activity (Mus musculus [11]): Active
Activity (Mus musculus [12]): Active
Activity (Rattus norvegicus): Dose-dependent effect
Activity (Mus musculus [13]): 32.6%
Activity (Mus musculus [14]): Active
Activity (Mus musculus [15]): Non-Toxic

O=S(=O)(NC1CCN(CCCOc2ccccc2-c2ccccc2)CC1)c1ccc(F)cc1
Ki [2]: 0.058 µM
Ki [3]: 1.84 µM
Ratio Ki (Homo sapiens): 32

O=S(=O)(NC1CCN(CC(O)COc2ccccc2-c2ccccc2)CC1)c1cccc(Cl)c1 (stereo not drawn)
Ki [1]: 0.295 µM
Ki [2]: 0.033 µM
Ki [3]: 1.33 µM
Ki [4]: 2.11 µM
Ki (D(2) dopamine receptor): 0.343 µM
Ratio Ki (Homo sapiens): 40
Kb [5]: 0.025 µM
Activity [6]: < 40%
Activity [7]: < 40%
Activity [8]: < 40%
Activity [16]: < 10%
Activity (Mus musculus [9]): 28 - 46%
Activity (Mus musculus [17]): Active
Activity (Mus musculus [10]): Active
Activity (Mus musculus [11]): Active
Activity (Rattus norvegicus): Dose-dependent effect
Activity (Mus musculus [18]): Active
Activity (Mus musculus [13]): 25.4%
Activity (Mus musculus [14]): Active
Activity (Mus musculus [15]): Non-Toxic

CC(C)c1ccccc1OCCCN1CCC(NS(=O)(=O)c2cccc(F)c2)CC1
Ki [2]: 0.052 µM
Ki [3]: 1.79 µM
Ratio Ki (Homo sapiens): 34

CC(C)c1ccccc1OCC(C)N1CCC(NS(=O)(=O)c2cccc(F)c2)CC1 (stereo not drawn)
Ki [2]: 0.17 µM
Ki [3]: 0.962 µM
Ratio Ki (Homo sapiens): 6

CC(C)c1ccccc1OCC(O)CN1CCC(NS(=O)(=O)c2ccc(F)cc2)CC1 (stereo not drawn)
Ki [2]: 0.104 µM
Ki [3]: 0.506 µM
Ratio Ki (Homo sapiens): 5

CC(COc1ccccc1-c1ccccc1)N1CCC(NS(=O)(=O)c2cccc(Cl)c2)CC1 (stereo not drawn)
Ki [2]: 0.032 µM
Ki [3]: 0.696 µM
Ratio Ki (Homo sapiens): 22

Source: ChEMBL document CHEMBL4177556, “Novel 5-HT7R antagonists, arylsulfonamide derivatives of (aryloxy)propyl piperidines: Add-on effect to the antidepressant activity of SSRI and DRI, and pro-cognitive profile” (Bioorg Med Chem, 2017)
